FLuc inh counter – Photinus pyralis luciferase inhibition counter-screen | ATPLite firefly luciferase biochemical luminescence, 10 min | inhibition, % at 10 µM | hit rate 1.5% among 200,000;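 active means inhibition above about 50% when tested at 10 µM, limit read from the data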
FLuc stim CS – affects firefly luciferase, flagging false hits in luciferase stimulation screens; P08659; ATPlite luciferase biochemical, luminescence, 10 min; 0 = ATP-free wells, 1 = DMSO control; activation factor at 10 µM; 200,000 tested, under 10 active; AID 1027;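 active means luciferase activation factor, scaled between plate controls, of at least 2 with compound at 10 µM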
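System: cell-free luciferase reagent; medium: PBS as buffer for the ATP substrate; doses: test compounds dosed from 2 mM stocks in 100% DMSO; incubation: 10 min, room temperature; measured by: luminescence from luciferase reaction; read-out: luciferase activation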
Redox H2O2 prof – compounds producing H2O2 with reducing agent – biochemical, NIH compound library profiling, artefact control for MLSCN library redox annotation, primary screen; activation, % at 10 µM; AID 878; hit rate 0.03% among 200,000; DTT-dependent redox cycling H2O2, phenol red/HRP absorbance; 100% = 100 µM peroxide control, 0% = buffer;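 active means activation of at least 50% relative to the plate's high and low controls in the primary single-dose screen; inactive means activation below 50%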;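 further: compound incubated with DTT at 0.8 mM final as the reducing agent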
ABCG2 inh – inhibitors of human ABCG2 transporter, ABCB1 counter-screen; inhibition, % at 6.6 µM; IgMXP3 cells, JC-1 efflux, flow cytometry; hit rate 0.1% among 190,000; Q9UNQ0;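 active means inhibition above 80%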;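 further: 0% = DMSO and 100% = nicardipine control wells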
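Times: 10 min at 25 °C | Test system: Two drug-resistant human cell lines, ABCG2 and ABCB1 | Quantity: 3 million cells/mL final, two lines in 1:1 ratio | Signal: Flow cytometry, 530 nm JC-1 signal | Dosing: Compound at 6.6 µM | Controls: Nicardipine and DMSO wells | Reagent: JC-1 as fluorescent efflux pump substrate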
ABCB1 inh – human ABCB1 inhibition, ABCG2 as counter-screen | inhibition, % at 6.6 µM | AID 1326 | hit rate 0.067% among 190,000 | P08183 | CCRF-Adr cells, JC-1 efflux, flow cytometry; in the data active means inhibition above about 40%;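 further: 0% = vehicle and 100% = reference inhibitor; higher value means more JC-1 retained so stronger ABCB1 efflux block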
Target sequence (P08183 whole entry, looked up): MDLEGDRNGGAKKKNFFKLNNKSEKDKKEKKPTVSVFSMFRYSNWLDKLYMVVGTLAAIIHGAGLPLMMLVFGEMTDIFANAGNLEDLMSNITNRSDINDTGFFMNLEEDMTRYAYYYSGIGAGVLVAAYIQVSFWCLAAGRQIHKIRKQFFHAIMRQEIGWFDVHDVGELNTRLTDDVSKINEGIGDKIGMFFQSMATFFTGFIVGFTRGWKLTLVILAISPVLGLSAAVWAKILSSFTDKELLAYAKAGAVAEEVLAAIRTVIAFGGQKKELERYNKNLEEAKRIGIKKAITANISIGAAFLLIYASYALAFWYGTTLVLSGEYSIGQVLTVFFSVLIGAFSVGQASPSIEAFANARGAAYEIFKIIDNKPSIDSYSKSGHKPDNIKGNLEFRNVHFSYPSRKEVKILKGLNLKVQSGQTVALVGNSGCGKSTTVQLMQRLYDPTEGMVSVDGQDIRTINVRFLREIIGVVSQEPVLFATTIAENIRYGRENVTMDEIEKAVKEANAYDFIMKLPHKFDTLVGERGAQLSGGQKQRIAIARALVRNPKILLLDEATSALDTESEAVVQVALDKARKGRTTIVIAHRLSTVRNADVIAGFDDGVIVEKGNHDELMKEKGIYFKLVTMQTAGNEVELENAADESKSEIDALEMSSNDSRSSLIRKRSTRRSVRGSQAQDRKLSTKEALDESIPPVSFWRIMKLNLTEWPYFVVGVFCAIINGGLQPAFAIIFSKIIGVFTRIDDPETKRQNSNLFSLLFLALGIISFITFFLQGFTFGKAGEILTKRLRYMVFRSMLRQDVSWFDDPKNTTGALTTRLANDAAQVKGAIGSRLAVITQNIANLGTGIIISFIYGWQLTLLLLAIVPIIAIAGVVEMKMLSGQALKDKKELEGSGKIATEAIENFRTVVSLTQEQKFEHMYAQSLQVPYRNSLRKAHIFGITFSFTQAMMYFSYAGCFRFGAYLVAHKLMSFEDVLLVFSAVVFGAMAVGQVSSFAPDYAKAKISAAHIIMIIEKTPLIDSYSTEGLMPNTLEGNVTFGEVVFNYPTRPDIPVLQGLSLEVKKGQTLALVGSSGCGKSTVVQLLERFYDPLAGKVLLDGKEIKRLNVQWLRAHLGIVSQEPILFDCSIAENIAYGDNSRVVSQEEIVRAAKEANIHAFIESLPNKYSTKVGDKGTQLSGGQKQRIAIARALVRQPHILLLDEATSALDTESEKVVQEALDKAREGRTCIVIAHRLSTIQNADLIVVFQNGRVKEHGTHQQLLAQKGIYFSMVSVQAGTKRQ
Measles CPE – protection of cells from measles virus; protection (pct of control), % at 4 µM; AID 841; Measles virus-infected cells, CPE protection, absorbance; hit rate 1.5% among 140,000; in the data active means protection mostly above about 24%, no sharp cut-off; inactive means mostly below about 26%
* hit, by the source's call; / = not tested or not shown; + = active, no number. Only some compounds are listed: those with a hit (about 2.7% of all), similar ones and a draw of the others.

SMILES	FLuc inh counter	FLuc stim CS	Redox H2O2 prof	ABCG2 inh	ABCB1 inh	Measles CPE
COc1ccc(-c2nc3c(c(=O)[nH]c(=O)n3Cc3ccccc3)n2C)cc1	5	0.9	0	61	1	2
CCOC(=O)C1CCN(C(=O)CS(=O)Cc2nc(-c3ccc(C)cc3)oc2C)CC1 (configuration not stated)	-6	1.1	-1	24	1	46*
COc1ccc(CC(=O)Nc2cccc(C)n2)cc1OC	-7	1.1	0	-4	-1	10
C#CC[N+](C)(C)CCCCCCCCCC	-3	1	0	-4	-1	28*
Cc1ccc(/C=C2/C(=O)N(c3ccccc3)C(=S)N2C)o1	0	1	0	-4	-1	1
O=C(NCc1ccccc1)c1cccc(NS(=O)(=O)c2cccc3cccnc23)c1	-8	1.1	0	14	1	9
Cc1ccc(-n2nc(C)c(/C=N/NC(=O)c3cccnc3)c2Cl)cc1	1	1	/	3	0	13
CN(C)c1ccc(/C=C/c2cc[n+](C)cc2)cc1	-1	1	0	3	2	49*
CCOc1ccc(OCc2cccc(C(=O)N3CCOCC3)c2)cc1	72*	0.3	0	12	1	6
CCOc1ccc(/C=C/C(=O)c2c(O)c3ccccc3oc2=O)cc1	67*	0.3	15	1	0	5
O=C(CNC(=O)c1cccs1)NCC(=O)OCc1cccc(Cl)c1	-9	1.1	-4	4	1	+
COc1ccc(-c2nc3ccccc3n2OCC(=O)O)cc1	72*	0.3	0	15	3	/
COc1ccc(NC(=O)N2CCCCC2c2cccnc2)cc1 (configuration not stated)	-5	1	0	-1	0	11
O=C(COC(=O)c1ccc2ccccc2n1)c1ccccc1	60*	0.4	0	10	1	/
COc1ccc(OCC(=O)Nc2nc3ccccc3[nH]2)cc1	68*	0.3	0	1	0	7
CNc1nc(SC)nc2ccsc12	-5	1	2	2	0	10
Cc1ccc(-c2nnc(N3CCN(C(=O)CSc4ncn[nH]4)CC3)c3ccccc23)cc1	-1	1	0	3	0	7
Cc1cc(=O)[nH]c(S/C=C/c2ccccc2)n1	77*	0.2	0	1	0	33
CC(C)(C)C(=O)Nc1ccc(N=Nc2ccccc2)cc1	90*	0.1	0	28	1	/
O=C(O/N=C1\CCCc2ccccc21)c1cccs1	91*	0.1	-1	0	0	/
O=C1NC(=O)/C(=C\c2ccc(OCc3cccc([N+](=O)[O-])c3)cc2)N1	-8	1.1	-1	7	1	/
CCOC(=O)CSc1n[nH]c(NC(=O)CC)n1	4	1	-2	3	0	/
CCCC/C(C)=N/NC(=O)C(=O)NCCc1ccccc1	-5	1	-4	-5	-1	19
CCNC(=S)NNC(=O)c1cc(-c2cccc(OCC)c2)nc2ccccc12	58*	0.4	-1	0	0	15
Cc1cc2nc(-c3ccc(SCC(=O)N4CCOCC4)nc3)[nH]c2cc1C	73*	0.3	-4	2	0	21
SMILES	FLuc inh counter	FLuc stim CS	Redox H2O2 prof	ABCG2 inh	ABCB1 inh	Measles CPE
COC(=O)Cc1ccc(NC(=O)c2ccc(C(C)(C)C)cc2)cc1	60*	0.4	0	2	0	18
N/C(=N\OC(=O)c1ccc2c(c1)OCO2)c1cccnc1	97*	0	1	3	0	/
Cc1noc(C)c1CSCC(=O)N1CCN(c2ccc([N+](=O)[O-])cc2)CC1	-8	1.1	0	36	1	10
COC(=O)C1=C(C)Nc2nc(SCc3ccccc3)[nH]c(=O)c2C1c1cccs1 (configuration not stated)	2	1	0	11	1	18
COc1ccc(-c2cnnc(N/N=C/c3ccc(O)c(O)c3)n2)cc1	85*	0.1	1	-2	-1	6
Cn1c(N)c(Sc2ccc(F)cc2)c(=O)n(C)c1=O	-11	1.1	0	0	0	/
CCc1nnc(NC(=O)c2ccc(-c3ccc(F)cc3)o2)s1	0	1	-2	3	0	/
Cc1csc(SCC(=O)c2cc(C)n(Cc3cccs3)c2C)n1	89*	0.1	0	5	1	15
Cc1ccc(-c2cn3c(n2)CCCC3)cc1	-6	1.1	5	-1	0	5
CC(Sc1ncnc2sccc12)C(=O)Nc1ccc(C(N)=O)cc1 (configuration not stated)	-3	1	1	7	-1	/
N/C(=N\OC(=O)c1ccc(Cl)cc1Cl)c1ccccn1	95*	0	0	6	1	/
COc1ccc(Br)cc1C(=O)N/N=C/c1ccc2c(c1)n(C)c(=O)n2C	-1	1	0	2	0	37*
CS(=O)(=O)c1ccc(C(=O)N2CCN(Cc3ccccc3)CC2)cc1	-6	1.1	0	-1	-3	/
COc1cccc(NC(=O)CCC(=O)Nc2cccc(OC)c2)c1	4	1	0	3	0	16
CCOc1ccc2[nH]c(=O)c(CN(CCCN3CCOCC3)Cc3nnnn3Cc3ccc(OC)cc3)cc2c1	-2	1	0	-1	0	/
O=C1/C(=C/c2ccc(F)cc2)CCC1C1CCCC1 (configuration not stated)	45	0.6	0	5	0	10
O=C1ON=C(c2cccc([N+](=O)[O-])c2)/C1=C/c1ccc(O)cc1	-5	1.1	0	0	0	/
Cc1ccc(N2Cc3ccccc3C2=S)cc1	76*	0.2	0	1	-1	/
Cc1ccc(CSC2=CS(=O)(=O)c3ccccc3N2)cc1	-6	1.1	-8	4	1	10
Clc1ccc(-c2nnc(-c3ccccc3)o2)c(Cl)c1	86*	0.1	0	2	0	19
Cc1ccc(NS(=O)(=O)c2ccc(OCC(=O)NCc3ccncc3)cc2)cc1	-4	1	0	13	-1	13
O=C(c1ccc(Br)o1)N1CCc2ccccc21	54*	0.5	0	2	0	/
